Data from ChEMBL document CHEMBL1154112, “Parallel synthesis of potent dopaminergic N-phenyltriazole carboxamides applying a novel click chemistry based phenol linker” (Bioorg Med Chem, 2009).
The source made the active and inactive calls. No cut-off for these calls is given here.

Columns and labels:
[1] = biological target: D(1A) dopamine receptor (Sus scrofa) (UniProt P50130); test: Displacement of [3H]SCH23390 from pig dopamine D1 receptor
Method in brief: (§1)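 Porcine striatal membranes were incubated with 0.3 nM [3H]SCH 23390 (Kd 0.95 nM). Protein was measured by Lowry against a BSA standard. Test compounds were screened at 100 nM and 1 nM in triplicate. Ki values were derived by nonlinear regression of competition curves, as means of 2–4 experiments each run in triplicate.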

Sus scrofa = organism: Sus scrofa; test: Displacement of [3H]prazosin from pig alpha-1 adrenergic receptor; design: concentration or dose not given beside the values
Method in brief: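 Porcine cortical membranes at 55 µg protein per tube, [3H]prazosin as radioligand (Kd 0.06 nM). Ki obtained by non-linear regression of competition curves, means of 2–4 experiments each run in triplicate; screening run at 10 µM, 100 nM and 1 nM test compound in triplicate.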

D(2) dopamine receptor [2] = biological target: T1, D(2) dopamine receptor (Homo sapiens, UniProt P14416); test: Displacement of [3H]spiperone from human cloned dopamine D2-long expressed in CHO cells; type: cell-based
T1 sequence (P14416 whole entry): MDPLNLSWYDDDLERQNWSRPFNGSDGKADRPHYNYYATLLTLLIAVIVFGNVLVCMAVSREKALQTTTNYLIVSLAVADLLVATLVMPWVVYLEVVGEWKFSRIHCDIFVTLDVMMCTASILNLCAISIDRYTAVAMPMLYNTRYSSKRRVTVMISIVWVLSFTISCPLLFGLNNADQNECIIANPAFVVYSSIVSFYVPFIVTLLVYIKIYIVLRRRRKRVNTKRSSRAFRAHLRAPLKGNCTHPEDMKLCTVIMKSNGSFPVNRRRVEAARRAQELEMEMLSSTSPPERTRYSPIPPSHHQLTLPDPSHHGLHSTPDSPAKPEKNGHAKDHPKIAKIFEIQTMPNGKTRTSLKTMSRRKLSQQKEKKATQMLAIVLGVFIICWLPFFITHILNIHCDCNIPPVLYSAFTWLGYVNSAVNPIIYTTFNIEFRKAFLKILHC
Method in brief: (§2)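 Competition binding used membranes from CHO cells expressing human D2long, D2short, D3 or D4.4, with 0.5 nM final [3H]spiperone. Screening was run at 100 nM and 1 nM test compound in triplicate. Ki values come from nonlinear regression, as means of 2–4 experiments each run in triplicate.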

D(2) dopamine receptor [3] = biological target: T1, D(2) dopamine receptor; test: Displacement of [3H]spiperone from human cloned dopamine D2-short expressed in CHO cells; type: cell-based; design: concentration or dose not given beside the values; method in brief: as §2
D(3) dopamine receptor [4] = biological target: T2, D(3) dopamine receptor (Homo sapiens, UniProt P35462); test: Displacement of [3H]spiperone from human cloned dopamine D3 expressed in CHO cells; type: cell-based; design: concentration or dose not given beside the values; method in brief: as §2
T2 sequence (P35462 whole entry): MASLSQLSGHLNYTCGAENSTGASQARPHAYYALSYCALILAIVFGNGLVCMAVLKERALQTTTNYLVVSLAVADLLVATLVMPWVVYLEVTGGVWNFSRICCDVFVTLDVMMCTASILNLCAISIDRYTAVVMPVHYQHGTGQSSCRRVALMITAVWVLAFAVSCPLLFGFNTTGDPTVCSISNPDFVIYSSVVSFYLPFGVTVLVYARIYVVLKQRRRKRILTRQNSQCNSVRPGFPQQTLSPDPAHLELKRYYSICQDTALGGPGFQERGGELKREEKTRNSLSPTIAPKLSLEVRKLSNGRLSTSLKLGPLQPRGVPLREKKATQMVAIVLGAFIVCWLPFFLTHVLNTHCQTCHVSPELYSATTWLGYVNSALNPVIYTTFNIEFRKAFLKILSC

[5] = Binding affinity to pig alpha-1 adrenergic receptor; design: species or system Sus scrofa
Method in brief: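 Alpha1 binding used porcine cortical membranes with [3H]prazosin (KD 0.06 nM). Protein was measured by Lowry against a BSA standard. Ki came from nonlinear regression of competition curves, as the mean of 2–4 experiments each run in triplicate.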

D(2) dopamine receptor [6] = biological target: T1, D(2) dopamine receptor; test: Binding affinity to human cloned dopamine D2-short expressed in CHO cells; type: cell-based; method in brief: as §2
D(1A) dopamine receptor = D(1A) dopamine receptor (Sus scrofa, UniProt P50130); test: Binding affinity to pig dopamine D1 receptor; method in brief: as §1
D(1A) dopamine receptor, sequence (P50130 whole entry): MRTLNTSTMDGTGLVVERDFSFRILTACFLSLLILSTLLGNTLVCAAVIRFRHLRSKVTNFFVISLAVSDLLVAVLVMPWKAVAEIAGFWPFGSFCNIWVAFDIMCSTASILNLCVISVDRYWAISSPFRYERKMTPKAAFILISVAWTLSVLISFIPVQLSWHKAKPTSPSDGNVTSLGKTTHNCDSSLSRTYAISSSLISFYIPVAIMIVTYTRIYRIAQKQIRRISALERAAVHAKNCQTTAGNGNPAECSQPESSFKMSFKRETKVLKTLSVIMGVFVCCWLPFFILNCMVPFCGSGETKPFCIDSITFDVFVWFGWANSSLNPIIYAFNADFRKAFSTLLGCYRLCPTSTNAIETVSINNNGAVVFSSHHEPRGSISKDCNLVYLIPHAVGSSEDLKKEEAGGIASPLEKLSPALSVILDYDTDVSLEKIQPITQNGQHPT

D(3) dopamine receptor [7] = biological target: T2, D(3) dopamine receptor; test: Binding affinity to human cloned dopamine D3 expressed in CHO cells; type: cell-based
D(4) dopamine receptor = biological target: T3, D(4) dopamine receptor (Homo sapiens, UniProt P21917); test: Binding affinity to human cloned dopamine D4.4 expressed in CHO cells; type: cell-based
T3 sequence (P21917 whole entry): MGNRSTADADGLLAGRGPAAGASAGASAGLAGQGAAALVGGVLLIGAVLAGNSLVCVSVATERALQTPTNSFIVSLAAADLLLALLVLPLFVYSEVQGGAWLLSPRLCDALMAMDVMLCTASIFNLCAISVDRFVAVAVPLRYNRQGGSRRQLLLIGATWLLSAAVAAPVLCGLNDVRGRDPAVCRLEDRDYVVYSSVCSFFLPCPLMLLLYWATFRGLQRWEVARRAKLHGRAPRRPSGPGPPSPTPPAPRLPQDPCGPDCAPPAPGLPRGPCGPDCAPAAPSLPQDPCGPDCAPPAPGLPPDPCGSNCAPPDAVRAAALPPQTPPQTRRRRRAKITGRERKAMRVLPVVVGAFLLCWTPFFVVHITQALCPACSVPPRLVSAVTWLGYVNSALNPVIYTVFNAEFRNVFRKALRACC

D(2) dopamine receptor [8] = biological target: T1, D(2) dopamine receptor; test: Binding affinity to human cloned dopamine D2-long expressed in CHO cells; type: cell-based; method in brief: as §2
[9] = biological target: T4, D(4) dopamine receptor (Homo sapiens) (UniProt P21917); test: Displacement of [3H]spiperone from human cloned dopamine D4.4 expressed in CHO cells; type: cell-based; method in brief: as §2
T4 sequence (whole entry): T3 sequence (P21917 whole entry)

D(1A) dopamine receptor (Sus scrofa), sequence (P50130 whole entry): as the sequence (P50130 whole entry) above

Row | Activity [1] | Activity (Sus scrofa) | Activity (D(2) dopamine receptor [2]) | Activity (D(2) dopamine receptor [3]) | Activity (D(3) dopamine receptor [4]) | Ki [5] | Ki (D(2) dopamine receptor [6]) | Ki (D(1A) dopamine receptor) | Ki (D(3) dopamine receptor [7]) | Ki (D(4) dopamine receptor) | Ki (D(2) dopamine receptor [8]) | Activity [9] | Structure (SMILES)
1 | inactive | – | – | – | 42% | – | – | – | – | – | – | 41% | COc1ccc(-n2cc(CCCC(=O)NCCN3CCN(c4cccc(Cl)c4Cl)CC3)nn2)cc1
2 | inactive | 39% | – | – | 40% | – | – | – | – | – | – | – | COc1ccc(-n2cc(C(=O)NCCN3CCN(c4cccc(Cl)c4Cl)CC3)nn2)cc1
3 | inactive | 73% | – | 38% | 58% | – | – | – | – | – | – | – | COc1ccccc1N1CCN(CCCCNC(=O)c2cn(-c3ccc([N+](=O)[O-])cc3)nn2)CC1
4 | inactive | – | – | 43% | 71% | 42 nM | 42 nM | 1800 nM | 9.3 nM | 200 nM | 120 nM | – | COc1ccc(-n2cc(CCCC(=O)NCCCCN3CCN(c4cccc(Cl)c4Cl)CC3)nn2)cc1
5 | inactive | 43% | – | – | – | – | – | – | – | – | – | – | COc1ccccc1N1CCN(CCNC(=O)CCCc2cn(-c3ccc([N+](=O)[O-])cc3)nn2)CC1
6 | inactive | 56% | – | – | – | – | – | – | – | – | – | – | COc1ccc(-n2cc(C(=O)NCCN3CCN(c4ccccc4OC)CC3)nn2)cc1
7 | inactive | – | – | – | 39% | – | – | – | – | – | – | 37% | O=C(CCCc1cn(-c2ccc([N+](=O)[O-])cc2)nn1)NCCN1CCN(c2cccc(Cl)c2Cl)CC1

More lines, now with the values behind:

Row | Structure (SMILES) | Activity [1] | Activity (Sus scrofa) | Activity (D(2) dopamine receptor [2]) | Activity (D(2) dopamine receptor [3]) | Activity (D(3) dopamine receptor [4]) | Ki [5] | Ki (D(2) dopamine receptor [6]) | Ki (D(1A) dopamine receptor) | Ki (D(3) dopamine receptor [7]) | Ki (D(4) dopamine receptor) | Ki (D(2) dopamine receptor [8]) | Activity [9]
8 | COc1ccccc1N1CCN(CCCCNC(=O)CCCc2cn(-c3ccc([N+](=O)[O-])cc3)nn2)CC1 | inactive | 83% | 39% | 52% | 51% | – | – | – | – | – | – | –
9 | COc1ccc(-n2cc(C(=O)NCCCCN3CCN(c4ccccc4OC)CC3)nn2)cc1 | inactive | 64% | – | – | 57% | – | – | – | – | – | – | –
10 | COc1ccc(-n2cc(C(=O)NCCCCN3CCN(c4cccc(Cl)c4Cl)CC3)nn2)cc1 | inactive | – | – | – | 76% | 46 nM | 68 nM | 1700 nM | 4.9 nM | 320 nM | 44 nM | –
11 | COc1ccc(-n2cc(CCCC(=O)NCCCCN3CCN(c4ccccc4Cl)CC3)nn2)cc1 | inactive | 58% | – | – | 38% | – | – | – | – | – | – | –
12 | O=C(CCCc1cn(-c2ccc([N+](=O)[O-])cc2)nn1)NCCCCN1CCN(c2ccccc2Cl)CC1 | inactive | 64% | – | – | 51% | – | – | – | – | – | – | –
13 | O=C(NCCCCN1CCN(c2ccccc2Cl)CC1)c1cn(-c2ccc([N+](=O)[O-])cc2)nn1 | inactive | 61% | – | – | 61% | – | – | – | – | – | – | –
14 | O=C(NCCN1CCN(c2cccc(Cl)c2Cl)CC1)c1cn(-c2ccc([N+](=O)[O-])cc2)nn1 | inactive | 47% | – | – | 52% | – | – | – | – | – | – | –
15 | O=C(NCCCCN1CCN(c2cccc(Cl)c2Cl)CC1)c1cn(-c2ccc([N+](=O)[O-])cc2)nn1 | inactive | 48% | 33% | 53% | 95% | 17 nM | 53 nM | 810 nM | 1 nM | 280 nM | 49 nM | –
16 | COc1ccc(-n2cc(CCCC(=O)NCCN3CCN(c4ccccc4OC)CC3)nn2)cc1 | inactive | 56% | – | – | – | – | – | – | – | – | – | –
17 | O=C(CCCc1cn(-c2ccc([N+](=O)[O-])cc2)nn1)NCCCCN1CCN(c2cccc(Cl)c2Cl)CC1 | inactive | – | – | 43% | 76% | 28 nM | 47 nM | 2200 nM | 5.7 nM | 240 nM | 83 nM | –
18 | COc1ccccc1N1CCN(CCNC(=O)c2cn(-c3ccc([N+](=O)[O-])cc3)nn2)CC1 | inactive | 80% | – | – | – | 6.5 nM | 470 nM | 4100 nM | 4.9 nM | 140 nM | 750 nM | –
19 | COc1ccc(-n2cc(CCCC(=O)NCCCCN3CCN(c4ccccc4OC)CC3)nn2)cc1 | inactive | 72% | – | 33% | 46% | – | – | – | – | – | – | –
20 | COc1ccc(-n2cc(C(=O)NCCCCN3CCN(c4ccccc4Cl)CC3)nn2)cc1 | inactive | 55% | – | – | 58% | – | – | – | – | – | – | –
